Assay results reported in ChEMBL document CHEMBL1153319, “Dancing of the second aromatic residue around the 6,8-diazabicyclo[3.2.2]nonane framework: influence on sigma receptor affinity and cytotoxicity” (J Med Chem, 2009).

Legend:
RT-4 = test: Cytotoxicity against human RT4 cells after 96 hrs by crystal violet staining; assay type: functional, cell-based; details: RT-4, 96 h
Outline: (§1)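 Human tumour lines from DSMZ given a 20 µM primary screen for 96 h at 37 °C. Those cutting growth >50% versus untreated controls were then tested at 5 serial dilutions (DMSO stocks) for 96 h. Remaining cell density read by crystal violet staining. IC50 from least-squares dose-response fit using concentrations giving T/C 10–90%.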

[1] = target: Sigma non-opioid intracellular receptor 1 (Cavia porcellus) (UniProt Q60492); test: Displacement of [3H](+)-pentazocine from sigma 1 receptor in guinea pig brain membrane at 1 uM by scintillation analysis; assay type: cell membranes
Sequence of Sigma non-opioid intracellular receptor 1 (Cavia porcellus) (Q60492 whole entry): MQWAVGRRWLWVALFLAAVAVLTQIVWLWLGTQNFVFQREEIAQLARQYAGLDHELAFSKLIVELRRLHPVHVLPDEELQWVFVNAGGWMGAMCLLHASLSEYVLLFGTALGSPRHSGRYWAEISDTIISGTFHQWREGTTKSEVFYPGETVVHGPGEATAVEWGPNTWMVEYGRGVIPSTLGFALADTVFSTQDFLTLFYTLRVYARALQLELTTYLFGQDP
Outline: (§2)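 Guinea pig brain homogenate (about 75 µg protein) incubated with test compound, 2 nM [3H]-(+)-pentazocine (Kd 2.9 nM) in 50 mM Tris pH 7.4, 180 min at 37 °C. Nonspecific binding with 10 µM unlabeled (+)-pentazocine. Rapid filtration, water washes, solid scintillator counting. Ki by Cheng–Prusoff from six-concentration competition curves, triplicates, mean ± SEM of three experiments; single-point lines give inhibition at 1 µM.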

[2] = Cytotoxicity against human LCLC-103H cells after 96 hrs by crystal violet staining; assay type: functional, cell-based; outline: as §1
MCF7 = test: Cytotoxicity against human MCF7 cells after 96 hrs by crystal violet staining; assay type: functional, cell-based; details: MCF7, 96 h; outline: as §1
Rattus norvegicus = organism: Rattus norvegicus; test: Displacement of [3H]1,3-ditolylguanine from sigma 2 receptor in rat liver membrane by solid scintillation analysis at 1 uM; assay type: cell membranes
A-427 = test: Cytotoxicity against human A427 cells after 96 hrs by crystal violet staining; assay type: functional, cell-based; details: A-427, 96 h; outline: as §1
DAN-G = test: Cytotoxicity against human DAN-G cells after 96 hrs by crystal violet staining; assay type: functional, cell-based; outline: as §1
5637 = test: Cytotoxicity against human 5637 cells after 96 hrs by crystal violet staining; assay type: functional, cell-based; details: Homo sapiens, 5637, 96 h; outline: as §1
[3] = target: Sigma non-opioid intracellular receptor 1 (Homo sapiens, UniProt Q99720); test: Binding affinity to sigma 1 receptor; outline: as §2
Sequence of Sigma non-opioid intracellular receptor 1 (Homo sapiens, UniProt Q99720) (Q99720 whole entry): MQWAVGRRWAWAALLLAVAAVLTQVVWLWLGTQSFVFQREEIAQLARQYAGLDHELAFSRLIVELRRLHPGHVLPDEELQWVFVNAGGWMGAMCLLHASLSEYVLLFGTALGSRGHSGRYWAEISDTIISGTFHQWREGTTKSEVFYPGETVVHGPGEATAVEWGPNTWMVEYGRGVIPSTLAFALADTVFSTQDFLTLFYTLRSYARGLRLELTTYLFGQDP

[4] = Selectivity for sigma 2 receptor in rat liver membrane over sigma 1 receptor in guinea pig brain membrane; assay type: cell membranes
[5] = Displacement of [3H]1,3-ditolylguanine from sigma 2 receptor in rat liver membrane by solid scintillation analysis; assay type: cell membranes
[6] = target: Sigma non-opioid intracellular receptor 1 (Cavia porcellus, UniProt Q60492); test: Displacement of [3H](+)-pentazocine from sigma 1 receptor in guinea pig brain membrane by scintillation analysis; assay type: cell membranes
Sequence of Sigma non-opioid intracellular receptor 1 (Cavia porcellus, UniProt Q60492) (Q60492 whole entry): as the sequence (Q60492 whole entry) above

[7] = Selectivity ratio of IC50 for sigma 2 receptor in rat liver membrane to IC50 for sigma 1 receptor in guinea pig brain membrane; assay type: cell membranes

Activity [1] [%] | Activity (Rattus norvegicus) [%] | Ki [3] [µM] | fold change (FC) [4] | Ki [5] [µM] | Ki [6] [µM] | Ratio IC50 [7] | Structure (SMILES) | IC50 (RT-4) [µM] | IC50 [2] [µM] | IC50 (MCF7) [µM] | IC50 (A-427) [µM] | IC50 (DAN-G) [µM] | IC50 5637 [µM]
 |  | 2.24 |  |  |  |  | C=CCN1CC2[C@@H](O)CCC1CN2Cc1ccc(OC)cc1 (stereo partly drawn) |  |  |  |  |  | 
20 |  |  | 5 | 0.4 |  |  | C=CCN1C[C@@H]2[C@H](OCc3ccccc3)CC[C@H]1CN2Cc1ccc(OC)cc1OC | 8.57 | 11.1 | 5.81 | 3.55 | 4.58 | 4.73
 |  |  | 5 | 0.479 | 2.12 |  | C=CCN1C[C@@H]2[C@H](Oc3ccccc3)CC[C@H]1CN2Cc1ccc(OC)cc1 | 19.1 | > 20 | 12.7 | 5.95 | 15.8 | 14
 |  |  |  | 6.46 | 0.091 | 70 | C=CCN1C[C@H]2[C@H](OCc3ccccc3)CC[C@@H]1CN2Cc1ccc(OC)cc1 | 14.3 | 19.9 | 9.13 | 4.61 | 12.7 | 11.2
 |  |  | 5 | 0.469 | 4.05 |  | C=CCN1C[C@@H]2[C@H](Oc3ccccc3)CC[C@H]1CN2Cc1ccc(OC)cc1OC | 15.3 | > 20 | 9.11 | 7.09 | 12.5 | 11.7

More lines, now with the values behind:

Structure (SMILES) | Activity [1] [%] | Activity (Rattus norvegicus) [%] | Ki [3] [µM] | fold change (FC) [4] | Ki [5] [µM] | Ki [6] [µM] | Ratio IC50 [7] | IC50 (RT-4) [µM] | IC50 [2] [µM] | IC50 (MCF7) [µM] | IC50 (A-427) [µM] | IC50 (DAN-G) [µM] | IC50 5637 [µM]
CCCN1CC2C(=O)C[C@@H](c3ccccc3)C1CN2Cc1ccc(OC)cc1 (stereo partly drawn) | 40 | 11 |  |  |  |  |  | > 20 | > 20 | > 20 | > 20 | > 20 | > 20
COc1ccc(CN2C[C@@H]3[C@H](c4ccccc4)CC(=O)[C@H]2CN3Cc2ccccc2)cc1 | 17 | 0 |  |  |  |  |  | 20.5 | > 20 | 19.4 | 10.3 | 16.1 | 18.3
C=CCN1C[C@H]2/C(=C\c3ccccc3)CC[C@@H]1CN2Cc1ccc(OC)cc1 |  |  |  |  | 0.566 | 0.104 | 5 | 14.1 | 17.8 | 7.25 | 3.93 | 9.82 | 10.9
COc1ccc(CN2CC3CCC(=O)C2CN3Cc2ccccc2)cc1 (stereo not drawn) |  |  | 0.053 |  |  |  |  |  |  |  |  |  | 
C=CCN1CC2C(=O)CCC1CN2Cc1ccc(OC)cc1 (stereo not drawn) |  |  | 1.6 |  |  |  |  |  |  |  |  |  | 
C=CCN1C[C@H]2c3[nH]c4ccc(OC)cc4c3C[C@@H]1CN2Cc1ccc(OC)cc1 | 37 | 44 |  |  |  |  |  | > 20 | > 20 | > 20 | 15.4 | > 20 | 16.1
COc1ccc(CN2CCN(Cc3ccccc3)[C@@H](CO)C2)cc1 |  |  | 0.012 |  |  |  |  |  |  |  |  |  | 
